According to ChEMBL document CHEMBL5055620, “Design, Synthesis, and Structural Characterization of Lysine Covalent BH3 Peptides Targeting Mcl-1” (J Med Chem, 2021):
One block for each compound: values may come before it. Calls of active or inactive are those of the source. The rule behind the calls is not given here. Non-standard residues stand in square brackets, D forms with d. Residues, ends and D or L forms follow the SMILES beside them. ξ: configuration not given here. *: point of attachment. Benzoyl(2-OMe,5-SO2F) = COc1ccc(S(=O)(=O)F)cc1C(=O)*; Benzoyl(3-SO2F) = O=C(c1cccc(S(=O)(=O)F)c1)*; Benzoyl(4-SO2F) = O=C(c1ccc(S(=O)(=O)F)cc1)*; X1 = Cc1ccc(S(=O)(=O)F)cc1C(=O)*; hSer = N[C@@H](CCO)C(=O)O; Nle = CCCC[C@H](N)C(=O)O; Dap = NC[C@H](N)C(=O)O; ξAbu = CCC(N)C(=O)O

Experiments:
[1] = target: T1, Induced myeloid leukemia cell differentiation protein Mcl-1 (Homo sapiens, UniProt Q07820); experiment: Binding affinity to human Mcl-1 assessed as covalent adduct formation by measuring band shift at 100 uM measured after 2 hrs by SDS-PAGE analysis
T1 sequence (Q07820 whole entry, the tested form may be a part): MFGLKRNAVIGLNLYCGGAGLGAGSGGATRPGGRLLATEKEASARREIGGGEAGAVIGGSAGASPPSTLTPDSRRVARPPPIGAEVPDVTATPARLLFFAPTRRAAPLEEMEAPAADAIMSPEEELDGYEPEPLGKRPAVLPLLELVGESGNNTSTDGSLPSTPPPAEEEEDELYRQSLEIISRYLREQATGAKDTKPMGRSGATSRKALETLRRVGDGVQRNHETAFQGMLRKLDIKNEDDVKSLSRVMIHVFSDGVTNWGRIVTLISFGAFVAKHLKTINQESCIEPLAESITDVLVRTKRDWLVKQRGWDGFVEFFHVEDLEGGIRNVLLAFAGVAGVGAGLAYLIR
Procedure, shortened: (§1)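 Protein (hMcl-1 His-tagged construct, or His-tagged hBfl-1 residues 1–149) at 10 μM was incubated with or without agent at 100 μM for 2 h at room temperature in 25 mM TRIS pH 7.5, 150 mM NaCl, 1 mM DTT. Samples were run on 12% Bis-Tris SDS-PAGE with MOPS running buffer and Coomassie-type stained.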

Bcl-2-related protein A1 = target: T2, Bcl-2-related protein A1 (Homo sapiens, UniProt Q16548); experiment: Inhibition of human Bfl-1 (1 to 149 residues) expressed in Rosetta-gami (DE3) using biotinylated-BH3 peptide as substrate measured after 2 hrs by DELFIA displacement assay
T2 sequence (Q16548 whole entry): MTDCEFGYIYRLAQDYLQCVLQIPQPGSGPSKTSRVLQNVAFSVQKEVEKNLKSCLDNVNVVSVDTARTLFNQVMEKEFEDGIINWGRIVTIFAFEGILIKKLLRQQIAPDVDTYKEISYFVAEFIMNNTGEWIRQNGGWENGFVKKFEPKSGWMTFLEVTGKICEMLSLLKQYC

[2] = target: T3, Bcl-2-related protein A1 (Homo sapiens) (UniProt Q16548); experiment: Binding affinity to human Bfl-1 assessed as covalent adduct formation by measuring band shift at 100 uM measured after 2 hrs by SDS-PAGE analysis; procedure, shortened: as §1
T3 sequence (whole entry): T2 sequence (Q16548 whole entry)

[3] = target: T1, Induced myeloid leukemia cell differentiation protein Mcl-1; experiment: Degradation of human Mcl-1 in A549 cells assessed as decrease in Mcl-1 protein levels with DMSO for 1 hr by spiking cell lysate assay; format: cell-based
Procedure, shortened: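 A549 cells (Ham's F-12/GlutaMAX, 10% FBS, PenStrep, 0.5 μg/mL puromycin) were lysed 20 min on ice in Tris pH 7.4/Triton/deoxycholate/SDS/IGEPAL/EDTA buffer with protease and phosphatase inhibitors, then centrifuged. Protein-quantified supernatants were incubated 1 h at 37 °C with DMSO or 100 μM agent. Immunoblot used PVDF, anti-Mcl-1 and anti-β-tubulin (4 °C overnight), and ECL.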

A549 [4] = experiment: Induction of decrease in human Mcl-1 level in A549 cells measured up to 100 uM in presence of carfilzomib treated for 2 hrs by Western blot analysis; format: functional, cell-based
Procedure, shortened: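 A549 cells were treated 2 h with DMSO, 50 or 100 μM agent, with or without 30 min pre-treatment with 1 μM carfilzomib. Lysates were immunoblotted for Mcl-1 and β-tubulin. Densitometry gave Mcl-1 relative to β-tubulin from two independent experiments. Significance was by one-way ANOVA with Dunnett post-test.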

[5] = target: T1, Induced myeloid leukemia cell differentiation protein Mcl-1; experiment: Inhibition of human Mcl-1 assessed as inhibition constant by DELFIA displacement assay
Procedure, shortened: (§2)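 His-tagged hMcl-1 (16 nM) and Eu-N1 anti-6xHis antibody (22.2 ng/well) were pre-bound for 2 h to streptavidin wells coated with biotinylated BIM BH3 peptide (600 ng/mL). Test peptide was then added for 0–40 min at RT, followed by washing, enhancement solution and time-resolved fluorescence at ex 340/em 615 nm. kobs was taken from the slope of % inhibition versus time. Ki and kinact came from a hyperbolic fit of kobs against concentration.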

[6] = target: T1, Induced myeloid leukemia cell differentiation protein Mcl-1; experiment: Binding affinity to human Mcl-1 in human A549 cells assessed as denaturation thermal shift at 100 uM by cellular thermal shift assay; format: cell-based
Procedure, shortened: (§3)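 Cellular thermal shift: one million A549 cells were plated overnight and treated 1 h with 1% DMSO or 100 μM agent. Cells were harvested, protease inhibitors added, and heated 3 min at various temperatures. After lysis, the supernatant was analysed by western blot for Mcl-1.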

[7] = target: T1, Induced myeloid leukemia cell differentiation protein Mcl-1; experiment: Inhibition of human Mcl-1 assessed as Kinact by DELFIA displacement assay; procedure, shortened: as §2
[8] = Stability of the compound in pH 7.4 buffer assessed as intact compound after 3.5 hrs by one-dimensional 1H-NMR analysis; format: physicochemical; conditions: read-out: Stability
[9] = Stability of the compound in pH 7.4 buffer assessed as half life by one-dimensional 1H-NMR analysis; format: physicochemical
[10] = target: T1, Induced myeloid leukemia cell differentiation protein Mcl-1; experiment: Binding affinity to human Mcl-1 assessed as covalent adduct formation by measuring increase in molecular weight at 100 uM by mass spectrometry analysis
A549 [11] = experiment: Prevention of thermal denaturation of proteins in human A549 cells assessed as rescue of protein level at 100 uM by Western blotting analysis; format: functional, cell-based; procedure, shortened: as §3
[12] = target: T1, Induced myeloid leukemia cell differentiation protein Mcl-1; experiment: Inhibition of human Mcl-1 (172 to 323 residues) expressed in Escherichia coli BL21 using biotinylated-BH3 peptide as substrate measured after 2 hrs by DELFIA displacement assay

Compound: CC[C@H](C)[C@H](NC(=O)[C@H](CCCNC(=N)N)NC(=O)[C@H](CCCNC(=N)N)NC(=O)[C@H](CC(C)C)NC(=O)[C@H](CCC(N)=O)NC(=O)[C@H](CCC(=O)O)NC(=O)[C@H](C)NC(=O)[C@@H](NC(=O)[C@H](CNC(=O)c1cc(S(=O)(=O)F)ccc1OC)NC(C)=O)[C@@H](C)CC)C(=O)NCC(=O)N[C@@H](CC(=O)O)C(=O)N[C@@H](CCCNC(=N)N)C(=O)N[C@@H](Cc1ccccc1)C(N)=O (Ac-[Dap](Benzoyl(2-OMe,5-SO2F))IAEQLRRIGDRF-NH2)
Activity [1]: Active
IC50 (Bcl-2-related protein A1): > 0.25 µM
Activity [2]: inactive
Activity [3]: inactive
Activity (A549 [4]): Active
Ki [5]: 0.017 µM
Activity [6]: inactive
Kinact [7]: 0.943 min⁻¹
remaining at 3.5 h [8]: 100%
half-life [9]: > 3.5 h
Activity [10]: Active
Activity (A549 [11]): inactive
IC50 [12]: 0.0236 µM

Compound: CC[C@H](C)[C@H](NC(=O)[C@H](CCCNC(=N)N)NC(=O)[C@H](CCCNC(=N)N)NC(=O)[C@H](CC(C)C)NC(=O)[C@H](CCC(N)=O)NC(=O)[C@H](CCC(=O)O)NC(=O)[C@H](C)NC(=O)[C@@H](NC(=O)[C@H](CNC(=O)c1cccc(S(=O)(=O)F)c1)NC(C)=O)[C@@H](C)CC)C(=O)NCC(=O)N[C@@H](CC(=O)O)C(=O)N[C@@H](CCCNC(=N)N)C(=O)N[C@@H](Cc1ccccc1)C(N)=O (Ac-[Dap](Benzoyl(3-SO2F))IAEQLRRIGDRF-NH2)
IC50 (Bcl-2-related protein A1): > 0.4 µM
IC50 [12]: 0.023 µM

Compound: CC[C@H](C)[C@H](NC(=O)[C@H](CCCNC(=N)N)NC(=O)[C@H](CCCNC(=N)N)NC(=O)[C@H](CC(C)C)NC(=O)[C@H](CCC(N)=O)NC(=O)[C@H](CCC(=O)O)NC(=O)[C@H](C)NC(=O)[C@@H](NC(=O)[C@H](CNC(=O)c1ccc(S(=O)(=O)F)cc1)NC(C)=O)[C@@H](C)CC)C(=O)NCC(=O)N[C@@H](CC(=O)O)C(=O)N[C@@H](CCCNC(=N)N)C(=O)N[C@@H](Cc1ccccc1)C(N)=O (Ac-[Dap](Benzoyl(4-SO2F))IAEQLRRIGDRF-NH2)
IC50 (Bcl-2-related protein A1): > 5 µM
IC50 [12]: 0.094 µM

Compound: CC[C@H](C)[C@H](NC(=O)[C@H](CCCNC(=N)N)NC(=O)[C@H](CCCNC(=N)N)NC(=O)[C@H](CC(C)C)NC(=O)[C@H](CCC(N)=O)NC(=O)[C@H](CCC(=O)O)NC(=O)[C@H](C)NC(=O)[C@@H](NC(=O)[C@H](CNC(=O)c1cc(S(=O)(=O)F)ccc1C)NC(C)=O)[C@@H](C)CC)C(=O)NCC(=O)N[C@@H](CC(=O)O)C(=O)N[C@@H](CCCNC(=N)N)C(=O)N[C@@H](Cc1ccccc1)C(N)=O (Ac-[Dap](X1)IAEQLRRIGDRF-NH2)
Activity [1]: Active
IC50 (Bcl-2-related protein A1): > 1 µM
Activity [2]: inactive
Ki [5]: 0.037 µM
Kinact [7]: 1.16 min⁻¹
remaining at 3.5 h [8]: > 80%
half-life [9]: > 3.5 h
Activity [10]: Active
Activity (A549 [11]): inactive
IC50 [12]: 0.0191 µM

Compound: Ac-AIAEALRRIGDAF-NH2
IC50 [12]: 0.261 µM

Compound: H-AIAQALRRIGDAF-OH
IC50 [12]: 2.2 µM

Results, then the compound that gave them:

IC50 [12]: 1.6 µM
Compound: CCCC[C@H](NC(=O)[C@H](C)NC(=O)[C@H](CC(=O)O)NC(=O)CNC(=O)[C@@H](NC(=O)[C@H](CCCNC(=N)N)NC(=O)[C@H](CCCNC(=N)N)NC(=O)[C@H](CC(C)C)NC(=O)[C@H](C)NC(=O)[C@H](CCC(N)=O)NC(=O)[C@H](C)NC(=O)[C@@H](NC(=O)[C@H](C)N)[C@@H](C)CC)[C@@H](C)CC)C(=O)O (H-AIAQALRRIGDA[Nle]-OH)

IC50 [12]: 1.3 µM
Compound: CCC(NC(=O)[C@H](CCC(N)=O)NC(=O)[C@H](C)NC(=O)[C@@H](NC(=O)[C@H](C)N)[C@@H](C)CC)C(=O)N[C@@H](CC(C)C)C(=O)N[C@@H](CCCNC(=N)N)C(=O)N[C@@H](CCCNC(=N)N)C(=O)N[C@H](C(=O)NCC(=O)N[C@@H](CC(=O)O)C(=O)N[C@@H](C)C(=O)N[C@@H](Cc1ccccc1)C(=O)O)[C@@H](C)CC (stereo partly specified) (H-AIAQ[ξAbu]LRRIGDAF-OH)

IC50 [12]: 3 µM
Compound: CC[C@H](C)[C@H](NC(=O)[C@H](CCCNC(=N)N)NC(=O)[C@H](CCCNC(=N)N)NC(=O)[C@H](CC(C)C)NC(=O)[C@H](CCO)NC(=O)[C@H](CCC(N)=O)NC(=O)[C@H](C)NC(=O)[C@H](CC(C)C)NC(=O)[C@H](C)N)C(=O)NCC(=O)N[C@@H](CC(=O)O)C(=O)N[C@@H](C)C(=O)N[C@@H](Cc1ccccc1)C(=O)O (H-ALAQ[hSer]LRRIGDAF-OH)

IC50 [12]: 0.313 µM
Compound: H-AIAEQLRRIGDAF-NH2

IC50 [12]: 1.2 µM
Compound: H-AIAQALRRIGDAL-OH

IC50 [12]: > 3.6 µM
Compound: H-AIAQALRRIGDAY-OH

IC50 [12]: > 10 µM
Compound: H-ALAQALREIGDAR-OH
